Reference: the array DNA melting data of Ke et al. (doi:10.1101/2024.01.08.574731)

Experiments:
[1] = folding enthalpy; higher = less favourable; fluorescence melt of hairpins on a sequencing array, two-state fit; conditions: sodium 0.088 M
How it was run: (§1)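 Melting temperature and folding enthalpy were derived from bootstrapped two-state fits. The fitted temperatures were raised by 9.35 °C to agree with UV melts, and four replicates were combined by inverse variance. The underlying data were Cy3 fluorescence images of library hairpins, with annealed Cy3 and quencher oligos, on a sequenced MiSeq flow cell in 50 mM Na-HEPES pH 8.0, 25 mM NaCl, taken in 2.5 °C steps up to 60 °C, normalised to pre-quench Cy3 and to control constructs.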

[2] = melting temperature; fluorescence melt of hairpins on a sequencing array, two-state fit, raised by 9.35 °C to match UV melts; conditions: sodium 0.088 M
How it was run: as §1

Sequence	folding enthalpy [1] [kcal/mol]	Tm [2] [°C]
GCGTCCAGACGC ((((....))))	-28.7	56.6
GATCAGGCACCTGATC ((((((....))))))	-41.7	55.4
GGGCCTGCGAAAGCACCC (((..(((....))))))	-9.63	50.5
GATCGGGTAACCGATC ((((((....))))))	-36.6	68.1
GAGTACGAAAGTACCTC ((((((....))).)))	-14.5	47
GTACTGGGAAACCAGTGC (.(((((....))))).)	-22.6	50.2
GTTTGCGGAAACGTAAAC ((((.((....)).))))	-32.3	48.6
GGTAGAACGAAAGTTACC (((..(((....))))))	-17	35
GAGCTGGGAAACCGGTTC ((.(.((....)).).))	-23.3	35.7
GGGGAAGGAAACTTCCCC (((((((....)))))))	-30.4	65
GAGAGCACGAAAGTGCTC (((..(((....))))))	-7.79	64.1
GTGACTCGAAAGAGACAC (((.(((....))).)))	-32.1	54.3
GGAATCGAAAGATGTTCC ((((((....)))..)))	-8.43	22.8
GGGCCTGGAAACGGGCCC (((((.(....).)))))	-38.7	68.9
GACATCGGAAACGGTGTC ((((.((....)).))))	-47	52.2
GCGCAGCGAAAGCGACGC (((..((....))..)))	-15.8	57.6
GCTCCTGGAAACAAGAGC ((((.((....)).))))	-27.9	34.8
GATCACTAAGGTGATC ((((((....))))))	-35.4	57
GATCTTATCTAAGATC ((((((....))))))	-41.9	45.2
GCCAGCCGAAAGGCCGGC (((.(((....))).)))	-27.4	68.4
GGCACCGAAAGGTGTGCC ((((((....)))..)))	-16.3	55.4
GCGGCTGGAAACAGTCGC (((.(((....))).)))	-47.4	67.3
GATCTGGACCAGATC ((((((...))))))	-39.7	49.9

Sequence	folding enthalpy [1] [kcal/mol]	Tm [2] [°C]
GATCTTCTCAAGATC ((((((...))))))	-33.3	46.7
GATCTCTGGCGAGATC ((((((....))))))	-33.6	51.6
GATACCGAAAGGTTCATC ((((((....)))..)))	-12.4	32
GCAGAAGGAAACTTCCGC ((.((((....)))).))	-20.6	37.5
GCGTGGTACGC ((((...))))	-20.5	56.3
GGAGAGGGAAACCTCCCC ((.((((....)))).))	-16.2	39.9
TCTGAGAAATCAGA (((((....)))))	-11.1	33.4
GGGGTGCCGAAAGGCCCC (((..(((....))))))	-14.6	65
GATAGGGGAAACTCTATC (((((.(....).)))))	-31.2	35.7
GATCCCGCTCGGGATC ((((((....))))))	-34	65.8
GATCGGGAAGCCGATC ((((((....))))))	-37.9	59.6
GTGGTTGGAAACAACTGC (..((((....))))..)	-17.6	43.4
GCCCCCGAAAGGGCGGC ((((((....))).)))	-23.2	68.5
GCGCGGCGAAAGCACCGC (((..((....))..)))	-16.6	56.1
GCGAACCGTCGC ((((....))))	-18.7	47.7
CGCGCGGAAACGCTGCG ((((((....))).)))	-26.9	57.1
GTGCACGAAAGTGGTCAC ((((((....)))..)))	-15.9	40.2
GCATCCGAAAGGAGGTGC ((((((....)))..)))	-24.9	48.1
GAGACTGCGAAAGCACTC (((..(((....))))))	-9.86	26.7
GTATCCGAAAGGAGTTAC ((((((....)))..)))	-14.9	25.3
GCACTCGAAAGAGATTGC ((((((....)))..)))	-15.2	34.2
GATCTAGCGTTAGATC ((((((....))))))	-31.1	39.7
GATTACGGAAACGTAACC (.(((((....))))).)	-16.6	33.8
